Screens deposited in PubChem BioAssay by Broad Institute.
Rows were chosen to be rich in hits. Some 2.5% of all compounds tested hit in one or more screens of this group.
AF4-AF9 inh: blocks AF4 peptide binding to human AF9 | AlphaScreen, biotin-AF4 peptide binding to FLAG-AF9 | P42568 | AID 651704 | actives 0.47% (n = 350,000) | inhibition, % at 10 µM;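 active = every replicate reaching a set inhibition limit, whatever the replicate mean, cut at about 25% in these data; inconclusive = mean inhibition reaches that limit but some replicates miss it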;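 note: 0% = plate neutral control median and 100% = total signal loss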
Target sequence (P42568 whole entry, looked up): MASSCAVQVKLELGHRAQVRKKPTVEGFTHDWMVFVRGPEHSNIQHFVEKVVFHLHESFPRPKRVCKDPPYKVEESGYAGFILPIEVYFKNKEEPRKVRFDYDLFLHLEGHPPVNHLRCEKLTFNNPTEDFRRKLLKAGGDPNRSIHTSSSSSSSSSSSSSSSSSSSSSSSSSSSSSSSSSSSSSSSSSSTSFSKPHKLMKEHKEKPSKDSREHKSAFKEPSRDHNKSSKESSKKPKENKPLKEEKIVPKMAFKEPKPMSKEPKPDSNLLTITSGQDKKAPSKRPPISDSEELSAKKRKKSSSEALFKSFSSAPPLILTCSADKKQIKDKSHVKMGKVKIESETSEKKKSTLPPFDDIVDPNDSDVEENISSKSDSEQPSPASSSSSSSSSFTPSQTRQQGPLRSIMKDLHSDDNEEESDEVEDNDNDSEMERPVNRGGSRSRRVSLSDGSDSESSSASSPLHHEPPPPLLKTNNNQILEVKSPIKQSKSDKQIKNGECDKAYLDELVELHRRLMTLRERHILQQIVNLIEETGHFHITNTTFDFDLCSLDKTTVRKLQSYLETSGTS
PAX8 inh HTS: inhibitors of PAX8 transcriptional activity in RMG-I cells | RMG-I TPO-luciferase reporter, SteadyGlo, 24 h | inhibition, % at 12.6 µM | actives 1.2% (n = 360,000);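 active = mean replicate inhibition at least 60% with every replicate also reaching 60%; inconclusive = only one of the two criteria is met; inactive = mean below 60% and not all replicates reaching 60%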;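 note: luciferase light reporting Pax8 driven TPO promoter activity; plate controls were median of neutral control wells for no effect and mitoxantrone controls for full effect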
Env fusion inh: blocks HIV Env-driven cell-cell fusion. actives 1.1% (n = 360,000). HeLa-JRFL Env/CEM21 cell fusion, luciferase. inhibition, % at 12.3 µM. AID 651610;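 active = mean replicate inhibition score of at least 50 and every replicate individually at or above 50; inconclusive = only one of the two criteria met; inactive = mean below 50 and not all replicates reaching 50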;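 note: 0% = plate neutral controls and 100% = maraviroc near 300 nM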
EWS-Fli block: inhibitors of EWS/Fli oncoprotein transcriptional activity. inhibition, % at 12.6 µM. actives 0.67% (n = 350,000). AID 651661. A673 NR0B1-luciferase reporter, viability-normalised;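 active = mean inhibition of at least 50% after viability correction, with every replicate also passing that limit; inconclusive = mean reaches 50% but only one of two replicates passes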;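 note: firefly luciferase signal divided by Alamar Blue viability fluorescence both relative to DMSO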
N-glyco inh: blocks N-linked glycosylation in D54 reporter cells; actives 0.23% (n = 360,000); reporter increase, % at 12.5 µM; D54 ERlucT glycosylation luciferase reporter, 24 h; percent of 100 nM tunicamycin response; AID 588692;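 active = mean luciferase reporter signal, scaled so untreated is 0 and the glycosylation-blocking control 100, at or above a set limit in every replicate; inconclusive = mean reaches the limit but not every replicate does; inactive = mean below the limit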;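 note: luciferase carries N-glycosylation sites so blocking glycosylation raises the light; 0% = median of neutral control wells and 100% = median of 100 nM tunicamycin wells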
FN deposit inh: fibronectin deposition inhibition; AH1F fibroblasts, Alexa488-fibronectin deposition fluorescence, overnight; inhibition, % at 12.6 µM; actives 0.086% (n = 350,000); AID 743247;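 active = mean inhibition across replicates of 30% or more, regardless of how many single replicates reach that level; inconclusive = mean under 30% yet at least half of replicates reach 30%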;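 note: positive control wells lacked labelled fibronectin entirely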
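Measured by – fluorescence 485/525 nm · System – AH1F fibroblast monolayer, labelled fibronectin deposition · Amount – 10000 cells per well · Buffer or medium – serum-reduced DMEM (2% serum) · Doses – single dose, pinned · Also added – fluorescent fibronectin at 24 nM final · Schedule – 1 h cell attachment, overnight exposure to compound and label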
* hit, by the source's call; [ ] = dose if it differs, or a comment.

CCCC(=O)Nc1ccc2c(c1)OC[C@H](C)N(CCC(F)(F)F)C[C@H](C)[C@H](OC)CN(C)C2=O was read as AF4-AF9 inh -0.9, PAX8 inh HTS -5.2, Env fusion inh 28.6[16.7 µM], EWS-Fli block -0.5 and FN deposit inh 0.3.
COc1ccc(C[C@@H]2CCn3cc(nn3)COC[C@H](Cc3ccccc3)NC2=O)cc1 was read as AF4-AF9 inh -0.2, PAX8 inh HTS -9.9, Env fusion inh 7.6[16.7 µM], EWS-Fli block -4.9 and FN deposit inh -16.1.
For C[C@@H]1CCCCO[C@@H](CN(C)C(=O)Nc2ccc(C(F)(F)F)cc2)[C@H](C)CN([C@H](C)CO)C(=O)c2cc(NS(=O)(=O)c3ccccc3)ccc2O1 the results were AF4-AF9 inh -0.4, PAX8 inh HTS 83.5*, Env fusion inh 14.2[16.7 µM], EWS-Fli block 23.2 and FN deposit inh -0.7.
`CS(=O)(=O)Nc1ccc2c(c1)[C@@H]1C[C@@H](CC(=O)NCc3ccccc3F)O[C@@H](CO)[C@@H]1O2` gave AF4-AF9 inh 0.0, EWS-Fli block 0.5 and FN deposit inh -3.9.
For CCCCN(CC)c1nc(-c2ccncc2)nc2ccccc12 the results were Env fusion inh 64.1* and N-glyco inh -0.4.
For O=S(=O)(c1ccc(Cl)cc1)N1CCCN(c2nc3ccc(Cl)cc3s2)CC1 the results were AF4-AF9 inh 3.3, PAX8 inh HTS -7.4, Env fusion inh 90.6*, EWS-Fli block 7.1, N-glyco inh -1.9 and FN deposit inh 0.7.
Screening Cc1ccc(-c2ccc([C@@H]3[C@@H]4CN(Cc5ccccc5F)C[C@H]3N4)cc2)cc1 returned PAX8 inh HTS 89.4*, EWS-Fli block -11.7 and FN deposit inh 20.1.
Cc1ccc2c(c1)C(=C(C#N)C#N)CCN2 was read as AF4-AF9 inh -3.0, PAX8 inh HTS -2.2, Env fusion inh 76.1*, EWS-Fli block 5.3 and N-glyco inh 0.7.
COc1cccc(-c2ccc3c(c2)[C@H]2[C@H](CCN2C(=O)c2ccccc2F)[C@H](CO)N3C)c1 was read as AF4-AF9 inh 1.3, PAX8 inh HTS 85.5*, EWS-Fli block 0.3 and FN deposit inh -5.9.
`C[C@H](CO)N1C[C@H](C)[C@H](CN(C)C(=O)Nc2cccc(F)c2)Oc2cc(/C=C/c3ccccc3)ccc2S1(=O)=O` gave AF4-AF9 inh -7.2, PAX8 inh HTS 20.2, Env fusion inh 37.8[16.7 µM] and EWS-Fli block 29.3.
For COc1cccc(S(=O)(=O)N[C@H]2CC[C@H](CC(=O)NCc3ccncc3)O[C@@H]2CO)c1 the results were AF4-AF9 inh -0.3, PAX8 inh HTS -8.2, Env fusion inh 66.3*[16.7 µM], EWS-Fli block 1.5 and FN deposit inh 4.1.
`Cc1cc(C)c2c(c1)/C(=N/NC(=O)c1cc(C)oc1C)CCC2` gave AF4-AF9 inh -1.2, PAX8 inh HTS 98.9*, EWS-Fli block -1.5, N-glyco inh 2.3 and FN deposit inh -2.5.
For C[C@@H]1CN([C@@H](C)CO)C(=O)c2cc(NC(=O)Nc3cccc4ccccc34)ccc2O[C@@H](C)CCCCO[C@H]1CN(C)CC1CC1 the results were PAX8 inh HTS -2.0, Env fusion inh 4.9[16.7 µM] and EWS-Fli block -3.4.
`COc1ccc(C(=O)CSC#N)cc1OC` gave AF4-AF9 inh -15.9, PAX8 inh HTS -3.0, Env fusion inh inactive, EWS-Fli block 9.5, N-glyco inh 25.9* and FN deposit inh -0.1.
`COc1cccc(S(=O)(=O)N(C)C[C@@H]2OCc3ccccc3-c3ccccc3C(=O)N([C@@H](C)CO)C[C@@H]2C)c1` gave AF4-AF9 inh 3.2, PAX8 inh HTS 91.2*, Env fusion inh 32.9[16.7 µM], EWS-Fli block 0.3 and FN deposit inh -10.7.
`Cc1ccc(C(c2nc3ccccc3[nH]2)n2c(-c3ccccc3)nc3ccccc32)cc1` (stereo not given) gave AF4-AF9 inh 0.9, PAX8 inh HTS -132.5, Env fusion inh 58.1*, EWS-Fli block -105.2, N-glyco inh -1.6 and FN deposit inh -11.5.
COc1ccc(S(=O)(=O)Nc2ccc3c(c2)C(=O)N([C@@H](C)CO)C[C@H](C)[C@@H](CN(C)S(=O)(=O)c2ccc(Cl)cc2)OCCCC[C@H](C)O3)cc1 was read as AF4-AF9 inh -3.7, PAX8 inh HTS 64.9*, Env fusion inh 17.3[16.7 µM], EWS-Fli block 20.8 and FN deposit inh -3.1.
`C=CC[C@H](CC(=O)N(CCO)Cc1ccccc1)C(=O)N[C@H](COC(=O)[C@@H](CC=C)CC(=O)OC(C)(C)C)Cc1c[nH]c2ccccc12` gave AF4-AF9 inh -0.7, PAX8 inh HTS 47.3, Env fusion inh 64.1*, EWS-Fli block 11.9, N-glyco inh -2.8 and FN deposit inh 6.9.
For Clc1ccc(C2Nc3cccc4cccc(c34)N2)c(Cl)c1 the results were AF4-AF9 inh 1.5, PAX8 inh HTS 15.9, Env fusion inh 29.6, EWS-Fli block 1.6, N-glyco inh -2.4 and FN deposit inh 0.3.
O=C(O)CCCC[C@@H]1SC[C@@H]2NC(=O)N[C@@H]21 was read as AF4-AF9 inh 97.4*, EWS-Fli block -3.6 and N-glyco inh 2.0.
O=C(C[C@@H]1CC[C@@H](NC(=O)NC2CCCC2)[C@@H](CO)O1)NCc1ccc(F)cc1 was read as AF4-AF9 inh -0.1, PAX8 inh HTS -13.4, Env fusion inh -3.6[16.7 µM] and EWS-Fli block 3.5.
For Cn1c(=O)n(C)c2cc([N+](=O)[O-])c(N3CCN(C(=O)c4ccccc4)CC3)cc21 the results were Env fusion inh 55.4*, N-glyco inh 3.2 and FN deposit inh -4.8.
C[C@H](CO)N1C[C@H](C)[C@H](CN(C)C(=O)c2ccc3c(c2)OCO3)Oc2ncc(C3=CCCC3)cc2C1=O was read as AF4-AF9 inh -5.0, PAX8 inh HTS -2.6, Env fusion inh 1.4[16.7 µM] and EWS-Fli block 4.6.
Screening COc1ccc(OC)c(CCNC(=O)Cn2nc(C)c3c(C)n(-c4ccc(C)cc4)nc3c2=O)c1 returned AF4-AF9 inh -0.1, PAX8 inh HTS 70.7*, Env fusion inh 18.7, EWS-Fli block 16.1, N-glyco inh 4.1 and FN deposit inh -9.2.
Screening C[C@@H]1CN([C@H](C)CO)C(=O)c2cc(NC(=O)Nc3ccc4c(c3)OCO4)ccc2O[C@@H](C)CCCCO[C@H]1CN(C)Cc1ccccc1 returned AF4-AF9 inh -10.3, PAX8 inh HTS -1.8, Env fusion inh -6.0[16.7 µM], EWS-Fli block -0.8 and FN deposit inh 5.9.
Screening CO[C@@H](CN(C)C(=O)c1ccc2c(c1)OCO2)[C@H](C)CN([C@@H](C)CO)S(=O)(=O)c1ccc(F)cc1 returned AF4-AF9 inh 0.0, EWS-Fli block -3.3 and FN deposit inh 3.6.
For COc1ccc(S(=O)(=O)N2CC3(CN(Cc4ccccc4OC)[C@@H](CO)c4[nH]c5cc(OC)ccc5c43)C2)cc1 the results were AF4-AF9 inh -0.9 and EWS-Fli block -2.5.
